The list is not random: actives were taken first. Their share in the collection is about 5.3%.
Calb FLC: C. albicans growth modulation with fluconazole; growth inhibition, % (test concentration not listed); 0.57% of 300,000 active; AID 1979; C. albicans CaCi-2 (fluconazole-resistant clinical isolate) + fluconazole, Alamar Blue growth, 48 h;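 active = growth inhibition above about 58% in most replicates, limit read from the data, passing the limit was not always enough; inconclusive = exactly half the replicates above a set limit; inactive = most replicates below a set limit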;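 also: all wells also contain fluconazole at 8 µg/ml as a sub-toxic cotreatment; 0% = median of DMSO wells and 100% = median of geldanamycin control wells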
NLRP3 yeast inh: NALP3 inhibition in yeast. Yeast reconstituted NLRP3/ASC/caspase-1, beta-gal luminescence, 24 h. inhibition, % at 10 µM. 0.39% of 330,000 active. AID 2825;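 active = inhibition of 50% or more; inactive = inhibition below 50%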;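 also: plate controls were induced DMSO wells for no effect and uninduced yeast grown without galactose for full effect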
Mdm2 MdmX PPI: inhibitors of human Mdm2/MdmX interaction | O15151+Q00987 | SaOS-2 split-luciferase Mdm2/MdmX complementation, luminescence | inhibition, % at 8 µM | 3% of 330,000 active | AID 485346;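 active = inhibition of at least 50% at 8 µM in the primary screen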
Target sequence (O15151 whole entry, looked up): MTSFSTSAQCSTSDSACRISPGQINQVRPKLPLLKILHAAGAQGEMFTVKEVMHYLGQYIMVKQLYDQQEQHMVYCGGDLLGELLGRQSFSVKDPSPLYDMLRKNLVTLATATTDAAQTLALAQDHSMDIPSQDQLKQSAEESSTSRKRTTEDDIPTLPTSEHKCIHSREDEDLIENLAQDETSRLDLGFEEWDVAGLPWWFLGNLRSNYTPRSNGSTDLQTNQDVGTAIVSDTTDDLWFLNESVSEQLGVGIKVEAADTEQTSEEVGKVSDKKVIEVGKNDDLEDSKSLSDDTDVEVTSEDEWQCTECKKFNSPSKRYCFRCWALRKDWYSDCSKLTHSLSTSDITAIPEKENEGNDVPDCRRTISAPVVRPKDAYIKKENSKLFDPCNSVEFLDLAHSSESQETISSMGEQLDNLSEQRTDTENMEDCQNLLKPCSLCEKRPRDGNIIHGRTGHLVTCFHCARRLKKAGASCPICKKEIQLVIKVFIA
Target sequence (Q00987 whole entry, looked up): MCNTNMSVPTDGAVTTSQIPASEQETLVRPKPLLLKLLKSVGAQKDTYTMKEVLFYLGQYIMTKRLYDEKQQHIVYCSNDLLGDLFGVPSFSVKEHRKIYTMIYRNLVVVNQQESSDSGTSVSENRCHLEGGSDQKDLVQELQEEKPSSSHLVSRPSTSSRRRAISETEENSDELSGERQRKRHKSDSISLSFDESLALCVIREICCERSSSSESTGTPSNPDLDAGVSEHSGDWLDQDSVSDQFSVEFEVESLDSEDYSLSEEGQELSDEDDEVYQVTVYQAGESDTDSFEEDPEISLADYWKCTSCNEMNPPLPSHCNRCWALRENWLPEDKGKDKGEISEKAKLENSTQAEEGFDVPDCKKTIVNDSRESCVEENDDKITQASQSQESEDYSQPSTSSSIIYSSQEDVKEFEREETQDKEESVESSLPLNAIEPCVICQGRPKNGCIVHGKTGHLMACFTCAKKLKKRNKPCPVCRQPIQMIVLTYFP
CSC inhib: blocks cancer stem cells; cancer stem cell-like cells viability, luminescence; inhibition, % at 7.5 µM; 1.1% of 300,000 active; AID 2717; in the data active = inhibition above about 75%; inconclusive = no clear call, values can overlap the other calls; tested in HMLE shEcad cells
Beta cell apopt: beta cell apoptosis inhibition. INS-1E cytokine-induced death, ATP luminescence, 48 h; percent of positive-control rescue, neutral wells zero. protection from apoptosis, % (no concentration beside the values). 0.8% of 300,000 active. AID 435005;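 active = Every replicate reaches about 75%, or at least half do and their mean reaches it too, limit read from the data; inconclusive = At least half of replicates reach the limit but their mean does not; inactive = Under half of replicates reach the limit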;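 also: 0% = cytokine-treated negative control wells and 100% = positive control rescue; higher means more ATP so stronger rescue from cytokine killing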
T cruzi inh: blocks replication of Trypanosoma cruzi. inhibition, % (no concentration beside the values). T. cruzi beta-gal in NIH3T3, luminescence, 90 h. 1.4% of 300,000 active. AID 1885;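 active = mean inhibition across valid replicates above about 55%, limit read from the data; inconclusive = mean below that limit but half or more replicates reach it; inactive = mean below it, under half of replicates reach it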;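 also: signal also drops with host cell toxicity which is not excluded here; 0% = plate median of DMSO wells and 100% = zero luminescence signal; higher percent means less beta-gal luminescence so fewer parasites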
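System – NIH/3T3 host cells with β-galactosidase reporter T. cruzi · Doses – single 50 nL compound addition per well in DMSO · Reagent – 5000 T. cruzi trypomastigotes/well · Medium – Low-serum DMEM with 2% FBS · Timing – ≥90 h infection period, 3 h prior cell attachment · Evaluation – parasite load inhibition, % · Technique – GalScreen luminescence, 60 min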
Mdm2-MdmX conf: confirmation of human Mdm2/MdmX interaction inhibitors | shares compounds with Mdm2 MdmX PPI | inhibition, % at 8 µM | 55% of 10,000 active | Mdm2-MdmX binding, luminescent assay; in the data active = inhibition above about 40%
Full FLuc ctr: counter-screen for Mdm2/MdmX inhibitors: full-length luciferase. shares compounds with Mdm2 MdmX PPI. SaOS-2 full-length luciferase counterscreen, luminescence. inhibition, % at 8 µM. 77% of 6,200 active;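 active = mean inhibition at 8 µM reaching about 37%, which flags the compound as non-specific, limit read from the data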;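 also: p53-null SaOS-2 cells with luciferase driven by a doxycycline-inducible promoter; compound on cells about two nights before reading with doxycycline added after day one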
Active calls of the source: *.

COc1ccc(-c2nsc3c(N4CCN(S(=O)(=O)c5ccccc5F)CC4)ncnc23)cc1 was read as Calb FLC 15.7, NLRP3 yeast inh 15.8, Mdm2 MdmX PPI 43.3, CSC inhib 2.8, Beta cell apopt 5.3 and T cruzi inh 20.9.
`CN1c2ccccc2C(C)(C)C12CC(c1ccc(S(=O)(=O)N3CCCCC3)cc1)=NO2` (centres undefined) gave Calb FLC 1.8, NLRP3 yeast inh 12.9, Mdm2 MdmX PPI 65.1*, Beta cell apopt 11.9, T cruzi inh 3.5, Mdm2-MdmX conf 73.7* and Full FLuc ctr 73.8*.
For NC(=O)[C@H]1CC2(CC(c3cccc(NC(=O)COc4ccc(Cl)cc4)c3)=NO2)CN1C(=O)CC(c1ccccc1)c1ccccc1 (some centres undefined) the results were Calb FLC 13.0, NLRP3 yeast inh 10.5, Mdm2 MdmX PPI 53.7*, CSC inhib -8.1, Beta cell apopt 13.4, T cruzi inh 49.5 and Mdm2-MdmX conf 23.6.
CC1C(=O)OC(c2ccc(Cl)cc2)C(C)(C)C1=O (centres undefined) was read as Calb FLC 6.3, NLRP3 yeast inh -5.3, Mdm2 MdmX PPI -7.1, CSC inhib 9.6, Beta cell apopt -3.6 and T cruzi inh -7.0.
For CC(=O)CC1OC(=O)C(Br)=C1NCc1ccccc1 (centres undefined) the results were Calb FLC -4.8, NLRP3 yeast inh 1.6, Mdm2 MdmX PPI 66.9*, CSC inhib 41.0, Beta cell apopt -5.4, T cruzi inh 58.5*, Mdm2-MdmX conf 47.5* and Full FLuc ctr 4.6.
For Cc1cc(C)n(C(=O)c2ccc(NC(=O)C3CC3)cc2)n1 the results were Calb FLC 4.2, NLRP3 yeast inh 15.9, Mdm2 MdmX PPI 10.1, CSC inhib 5.2, Beta cell apopt -1.8 and T cruzi inh -5.9.
For Cc1ccc(CCNC(=O)C2CCC(=O)N2C2CCCC2)cc1 (centres undefined) the results were Calb FLC 0.9, NLRP3 yeast inh 23.8, Mdm2 MdmX PPI 8.3, CSC inhib -7.2, Beta cell apopt 3.0 and T cruzi inh -4.1.
Screening COc1cccc(-c2sc3ccc(OC)cc3c2-c2ccc(OCCN(C)C)cc2)c1 returned NLRP3 yeast inh 29.4, Mdm2 MdmX PPI 99.4*, CSC inhib 103.8*, Beta cell apopt 3.2 and Mdm2-MdmX conf 30.2.
For CCOc1ccc2nc(Cl)c(/C=C/C(=O)c3ccco3)cc2c1 the results were Calb FLC 53.2, NLRP3 yeast inh 1.6, Mdm2 MdmX PPI 53.2*, CSC inhib 5.0, Beta cell apopt 0.8, T cruzi inh -1.4 and Mdm2-MdmX conf 7.0.
Cc1ccc2cc3cc(C(=O)NCCN4CCOCC4)oc3nc2c1 was read as Calb FLC -3.8, NLRP3 yeast inh 6.0, Mdm2 MdmX PPI 5.2, CSC inhib 0.6, Beta cell apopt -0.6 and T cruzi inh 2.9.
CCc1sc(C(=O)Nc2ncccc2C)cc1C was read as Calb FLC -1.2, NLRP3 yeast inh 26.5, Mdm2 MdmX PPI -10.4, CSC inhib -10.2, Beta cell apopt -2.3 and T cruzi inh -7.4.
Screening COc1ccc(/C=N/NC(=O)c2[nH]c3ccc(Br)cc3c2-c2ccccc2)cc1 returned Calb FLC -3.1, NLRP3 yeast inh -13.4, Mdm2 MdmX PPI 74.2*, CSC inhib 55.3, Beta cell apopt 68.9, T cruzi inh 5.7, Mdm2-MdmX conf 59.8* and Full FLuc ctr 108.1*.
For COC(=O)Cc1[nH]n(-c2nc3ccccc3s2)c(=O)c1C(C)=Nc1ccc(C)cc1 the results were Calb FLC 6.9, NLRP3 yeast inh 21.4, Mdm2 MdmX PPI 56.2*, CSC inhib -4.8, Beta cell apopt 4.5, T cruzi inh -15.9, Mdm2-MdmX conf 55.7* and Full FLuc ctr 32.2.
Screening COc1ccc(-n2cc(-c3ccccc3)c3c(NCCCN4CCOCC4)ncnc32)cc1 returned Calb FLC 13.6, NLRP3 yeast inh 16.8, Mdm2 MdmX PPI 24.0, CSC inhib 63.7, Beta cell apopt -6.7 and T cruzi inh -7.7.
O=S(=O)(Cc1ccccc1)NCc1cccnc1 was read as Calb FLC 7.0, NLRP3 yeast inh -2.1, Mdm2 MdmX PPI 16.8, Beta cell apopt 7.9 and T cruzi inh 3.3.
Screening Cc1nc2ccccn2c1C(=O)NC1CCCCC1 returned Calb FLC -4.3, NLRP3 yeast inh 6.6, Mdm2 MdmX PPI -13.4, CSC inhib -10.5, Beta cell apopt 0.1 and T cruzi inh -14.6.
Cc1ccc(CN2C(=O)C(=O)c3cc(C)ccc32)cc1 was read as NLRP3 yeast inh 26.2, Mdm2 MdmX PPI 66.6*, CSC inhib 31.4, Beta cell apopt 1.9 and Mdm2-MdmX conf -11.6.
`Cc1ccccc1Nc1c(-c2cccnc2)nc2ccccn12` gave Calb FLC -3.8, NLRP3 yeast inh -5.0, Mdm2 MdmX PPI 29.4, CSC inhib 1.2, Beta cell apopt -20.7 and T cruzi inh -13.6.
For COC(=O)[C@]1(Cc2ccccc2)N[C@H](c2ccc(-c3cccc(Cl)c3)cc2)[C@@H]2C(=O)N(C)C(=O)[C@@H]21 the results were Calb FLC -3.0, NLRP3 yeast inh 11.0, Mdm2 MdmX PPI 54.8*, CSC inhib -1.0, Beta cell apopt -0.5, T cruzi inh 47.5, Mdm2-MdmX conf 36.4 and Full FLuc ctr 73.5*.
For CN(Cc1ccc(Cl)s1)C(=O)CCl the results were Calb FLC 7.5, NLRP3 yeast inh 8.0, Mdm2 MdmX PPI 53.7*, CSC inhib 5.4, Beta cell apopt -8.3, T cruzi inh 59.0*, Mdm2-MdmX conf 41.1* and Full FLuc ctr 52.4*.
`Cc1cc(Br)ccc1NC(=O)CNC(=O)Cn1ncc(Cl)c(Cl)c1=O` gave Calb FLC -8.2, NLRP3 yeast inh 6.2, Mdm2 MdmX PPI 97.3*, CSC inhib 83.2*, Beta cell apopt -58.5, T cruzi inh -4.8, Mdm2-MdmX conf 99.2* and Full FLuc ctr 47.8*.
`Cc1ccsc1/C=C1/SC(=O)N(CC(=O)N2CCCC2)C1=O` gave Calb FLC -2.7, NLRP3 yeast inh 13.1, Mdm2 MdmX PPI -3.3, CSC inhib -4.3, Beta cell apopt 4.6 and T cruzi inh 7.2.
CNC(=O)c1ccc(-c2ccc(Cl)c(Cl)c2)s1 was read as Calb FLC 55.5, NLRP3 yeast inh 29.3, Mdm2 MdmX PPI 7.6, CSC inhib 20.6, Beta cell apopt -3.2 and T cruzi inh -1.3.
Screening CNC(=O)c1nc(C)n(-c2ccc(Cl)cc2Cl)n1 returned Calb FLC -6.9, NLRP3 yeast inh -5.3, Mdm2 MdmX PPI -5.8, CSC inhib -10.0, Beta cell apopt -3.5 and T cruzi inh -1.5.
COc1cccc(NC(=O)C(=O)NCCCn2ccnc2)c1 was read as Calb FLC 0.6, NLRP3 yeast inh 8.1, Mdm2 MdmX PPI -1.6, CSC inhib -26.3, Beta cell apopt 3.5 and T cruzi inh -5.5.
For O=C(COC(=O)c1ccccc1C(=O)c1ccc(Cl)c([N+](=O)[O-])c1)NC1CCCCCC1 the results were Calb FLC 5.0, NLRP3 yeast inh -2.5, Mdm2 MdmX PPI 95.9*, CSC inhib -6.3, Beta cell apopt 3.6, T cruzi inh inconclusive, Mdm2-MdmX conf 100.2* and Full FLuc ctr 51.1*.
`COc1cc2c(cc1OC)CN(C(=O)/C=C/c1ccccc1[N+](=O)[O-])CC2` gave Calb FLC 13.3, NLRP3 yeast inh 6.5, Mdm2 MdmX PPI 60.6*, CSC inhib -10.9, Beta cell apopt 8.3, T cruzi inh 1.4, Mdm2-MdmX conf 52.5* and Full FLuc ctr 86.3*.

Screening results: PubChem BioAssay, several laboratories
